ChEMBL document CHEMBL4689842, “EUbOPEN Chemogenomics Library wave 1” (2021)

Legend:
Assay type in all cases: toxicity, cell-based
HEK-293T [1] = assay: Incucyte cell viability with HEK293T; settings: human, 10 µM, compound concentration 10 uM; further: filed as whole numbers so only -1 and 0 and 1 occur
HEK-293T [2] = assay: Multiplex assay against HEK293T; settings: human;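 on Population Tubulin-Different-Phenotype (%): share of the cells with healthy nuclei that show this phenotype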
Outline: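 Imaging took place on a CQ1 microscope at 37°C and 5% CO2 once compound had been added to live cells stained at seeding with Hoechst33342, BioTracker Green Microtubule Cytoskeleton Dye, MitoTracker Red and Annexin V Alexa Fluor 680. CellPathfinder machine-learning gating classed cells as Hoechst high-intensity objects or normal cells, classed normal cells as having healthy, pyknosed or fragmented nuclei, and classed pyknosed cells as mitotic or apoptotic. Tubulin, mitochondrial-mass and membrane-permeability phenotypes are per cents of the healthy-nucleus cells.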

Fibroblast = assay: Incucyte cell viability with human fibroblast; settings: 10 µM, compound concentration 10 uM; further: filed as whole numbers so only -1 and 0 and 1 occur
[3] = 0 h, replicate number 1, timepoint 0 hours
[4] = 6 h, replicate number 1, timepoint 6 hours
[5] = 12 h, replicate number 1, timepoint 12 hours
[6] = 18 h, replicate number 1, timepoint 18 hours
[7] = 24 h, replicate number 1, timepoint 24 hours
[8] = 12 h, 1 µM, compound concentration 1 uM, replicate 1
[9] = 12 h, 1 µM, compound concentration 1 uM, replicate 2
[10] = 12 h, 10 µM, compound concentration 10 uM, replicate 1
[11] = 12 h, 10 µM, compound concentration 10 uM, replicate 2
[12] = 24 h, 1 µM, compound concentration 1 uM, replicate 1
[13] = 24 h, 1 µM, compound concentration 1 uM, replicate 2
[14] = 24 h, 10 µM, compound concentration 10 uM, replicate 1
[15] = 24 h, 10 µM, compound concentration 10 uM, replicate 2
[16] = 48 h, 1 µM, compound concentration 1 uM, replicate 1
[17] = 48 h, 1 µM, compound concentration 1 uM, replicate 2
[18] = 48 h, 10 µM, compound concentration 10 uM, replicate 1
[19] = 48 h, 10 µM, compound concentration 10 uM, replicate 2

CC(Cc1ccc(O)c(O)c1)C(C)Cc1ccc(O)c(O)c1 (configuration not stated) [NORDIHYDROGUAIARETIC ACID]
Growth Rate (HEK-293T [1]; [3]): 1 | Growth Rate (HEK-293T [1]; 0 h, replicate number 2, timepoint 0 hours): 0 | Growth Rate (HEK-293T [1]; [4]): 0 | Growth Rate (HEK-293T [1]; [5]): 0 | Growth Rate (HEK-293T [1]; [6]): 0 | Growth Rate (HEK-293T [1]; [7]): 0 | Population Apoptotic (%) (HEK-293T [2]; [8]): 42% | Population Fragmented Nuclei (%) (HEK-293T [2]; [8]): 12% | Population Healthy Nuclei (%) (HEK-293T [2]; [8]): 34% | Population Hoechst High Intensity Objects (%) (HEK-293T [2]; [8]): 16% | Population Mitochondria Different-Phenotype (%) (HEK-293T [2]; [8]): 81% | Population Mitotic Cells (%) (HEK-293T [2]; [8]): 57% | Population Normal (%) (HEK-293T [2]; [8]): 83% | Population Pyknosed Nuclei (%) (HEK-293T [2]; [8]): 52% | Population Tubulin-Different-Phenotype (%) (HEK-293T [2]; [8]): 6% | Total Cell Count (HEK-293T [2]; [8]): 150 | Population Apoptotic (%) (HEK-293T [2]; [9]): 8% | Population Fragmented Nuclei (%) (HEK-293T [2]; [9]): 6% | Population Healthy Nuclei (%) (HEK-293T [2]; [9]): 36% | Population Hoechst High Intensity Objects (%) (HEK-293T [2]; [9]): 5% | Population Membrane Permeable-Phenotype (%) (HEK-293T [2]; [9]): 2% | Population Mitochondria Different-Phenotype (%) (HEK-293T [2]; [9]): 28% | Population Mitotic Cells (%) (HEK-293T [2]; [9]): 91% | Population Normal (%) (HEK-293T [2]; [9]): 94% | Population Pyknosed Nuclei (%) (HEK-293T [2]; [9]): 57% | Population Tubulin-Different-Phenotype (%) (HEK-293T [2]; [9]): 11% | Total Cell Count (HEK-293T [2]; [9]): 194 | Population Apoptotic (%) (HEK-293T [2]; [10]): 33% | Population Fragmented Nuclei (%) (HEK-293T [2]; [10]): 12% | Population Healthy Nuclei (%) (HEK-293T [2]; [10]): 49% | Population Hoechst High Intensity Objects (%) (HEK-293T [2]; [10]): 15% | Population Membrane Permeable-Phenotype (%) (HEK-293T [2]; [10]): 3% | Population Mitochondria Different-Phenotype (%) (HEK-293T [2]; [10]): 71% | Population Mitotic Cells (%) (HEK-293T [2]; [10]): 66% | Population Normal (%) (HEK-293T [2]; [10]): 84% | Population Pyknosed Nuclei (%) (HEK-293T [2]; [10]): 37% | Population Tubulin-Different-Phenotype (%) (HEK-293T [2]; [10]): 2% | Total Cell Count (HEK-293T [2]; [10]): 211 | Population Apoptotic (%) (HEK-293T [2]; [11]): 11% | Population Fragmented Nuclei (%) (HEK-293T [2]; [11]): 6% | Population Healthy Nuclei (%) (HEK-293T [2]; [11]): 55% | Population Hoechst High Intensity Objects (%) (HEK-293T [2]; [11]): 4% | Population Membrane Permeable-Phenotype (%) (HEK-293T [2]; [11]): 1% | Population Mitochondria Different-Phenotype (%) (HEK-293T [2]; [11]): 14% | Population Mitotic Cells (%) (HEK-293T [2]; [11]): 88% | Population Normal (%) (HEK-293T [2]; [11]): 95% | Population Pyknosed Nuclei (%) (HEK-293T [2]; [11]): 38% | Population Tubulin-Different-Phenotype (%) (HEK-293T [2]; [11]): 0% | Total Cell Count (HEK-293T [2]; [11]): 254 | Population Apoptotic (%) (HEK-293T [2]; [12]): 35% | Population Fragmented Nuclei (%) (HEK-293T [2]; [12]): 12% | Population Healthy Nuclei (%) (HEK-293T [2]; [12]): 42% | Population Hoechst High Intensity Objects (%) (HEK-293T [2]; [12]): 12% | Population Membrane Permeable-Phenotype (%) (HEK-293T [2]; [12]): 1% | Population Mitochondria Different-Phenotype (%) (HEK-293T [2]; [12]): 46% | Population Mitotic Cells (%) (HEK-293T [2]; [12]): 64% | Population Normal (%) (HEK-293T [2]; [12]): 87% | Population Pyknosed Nuclei (%) (HEK-293T [2]; [12]): 45% | Population Tubulin-Different-Phenotype (%) (HEK-293T [2]; [12]): 15% | Total Cell Count (HEK-293T [2]; [12]): 156 | Population Apoptotic (%) (HEK-293T [2]; [13]): 18% | Population Fragmented Nuclei (%) (HEK-293T [2]; [13]): 5% | Population Healthy Nuclei (%) (HEK-293T [2]; [13]): 48% | Population Hoechst High Intensity Objects (%) (HEK-293T [2]; [13]): 3% | Population Membrane Permeable-Phenotype (%) (HEK-293T [2]; [13]): 6% | Population Mitochondria Different-Phenotype (%) (HEK-293T [2]; [13]): 11% | Population Mitotic Cells (%) (HEK-293T [2]; [13]): 81% | Population Normal (%) (HEK-293T [2]; [13]): 96% | Population Pyknosed Nuclei (%) (HEK-293T [2]; [13]): 46% | Population Tubulin-Different-Phenotype (%) (HEK-293T [2]; [13]): 12% | Total Cell Count (HEK-293T [2]; [13]): 212 | Population Apoptotic (%) (HEK-293T [2]; [14]): 27% | Population Fragmented Nuclei (%) (HEK-293T [2]; [14]): 17% | Population Healthy Nuclei (%) (HEK-293T [2]; [14]): 39% | Population Hoechst High Intensity Objects (%) (HEK-293T [2]; [14]): 7% | Population Membrane Permeable-Phenotype (%) (HEK-293T [2]; [14]): 0% | Population Mitochondria Different-Phenotype (%) (HEK-293T [2]; [14]): 50% | Population Mitotic Cells (%) (HEK-293T [2]; [14]): 72% | Population Normal (%) (HEK-293T [2]; [14]): 92% | Population Pyknosed Nuclei (%) (HEK-293T [2]; [14]): 42% | Population Tubulin-Different-Phenotype (%) (HEK-293T [2]; [14]): 7% | Total Cell Count (HEK-293T [2]; [14]): 192 | Population Apoptotic (%) (HEK-293T [2]; [15]): 16% | Population Fragmented Nuclei (%) (HEK-293T [2]; [15]): 8% | Population Healthy Nuclei (%) (HEK-293T [2]; [15]): 58% | Population Hoechst High Intensity Objects (%) (HEK-293T [2]; [15]): 3% | Population Membrane Permeable-Phenotype (%) (HEK-293T [2]; [15]): 1% | Population Mitochondria Different-Phenotype (%) (HEK-293T [2]; [15]): 4% | Population Mitotic Cells (%) (HEK-293T [2]; [15]): 83% | Population Normal (%) (HEK-293T [2]; [15]): 96% | Population Pyknosed Nuclei (%) (HEK-293T [2]; [15]): 32% | Population Tubulin-Different-Phenotype (%) (HEK-293T [2]; [15]): 1% | Total Cell Count (HEK-293T [2]; [15]): 255 | Population Apoptotic (%) (HEK-293T [2]; [16]): 21% | Population Fragmented Nuclei (%) (HEK-293T [2]; [16]): 11% | Population Healthy Nuclei (%) (HEK-293T [2]; [16]): 68% | Population Hoechst High Intensity Objects (%) (HEK-293T [2]; [16]): 8% | Population Membrane Permeable-Phenotype (%) (HEK-293T [2]; [16]): 5% | Population Mitochondria Different-Phenotype (%) (HEK-293T [2]; [16]): 19% | Population Mitotic Cells (%) (HEK-293T [2]; [16]): 78% | Population Normal (%) (HEK-293T [2]; [16]): 91% | Population Pyknosed Nuclei (%) (HEK-293T [2]; [16]): 20% | Population Tubulin-Different-Phenotype (%) (HEK-293T [2]; [16]): 14% | Total Cell Count (HEK-293T [2]; [16]): 223 | Population Apoptotic (%) (HEK-293T [2]; [17]): 14% | Population Fragmented Nuclei (%) (HEK-293T [2]; [17]): 7% | Population Healthy Nuclei (%) (HEK-293T [2]; [17]): 69% | Population Hoechst High Intensity Objects (%) (HEK-293T [2]; [17]): 5% | Population Membrane Permeable-Phenotype (%) (HEK-293T [2]; [17]): 7% | Population Mitochondria Different-Phenotype (%) (HEK-293T [2]; [17]): 1% | Population Mitotic Cells (%) (HEK-293T [2]; [17]): 85% | Population Normal (%) (HEK-293T [2]; [17]): 94% | Population Pyknosed Nuclei (%) (HEK-293T [2]; [17]): 23% | Population Tubulin-Different-Phenotype (%) (HEK-293T [2]; [17]): 16% | Total Cell Count (HEK-293T [2]; [17]): 312 | Population Apoptotic (%) (HEK-293T [2]; [18]): 21% | Population Fragmented Nuclei (%) (HEK-293T [2]; [18]): 21% | Population Healthy Nuclei (%) (HEK-293T [2]; [18]): 50% | Population Hoechst High Intensity Objects (%) (HEK-293T [2]; [18]): 11% | Population Membrane Permeable-Phenotype (%) (HEK-293T [2]; [18]): 7% | Population Mitochondria Different-Phenotype (%) (HEK-293T [2]; [18]): 5% | Population Mitotic Cells (%) (HEK-293T [2]; [18]): 78% | Population Normal (%) (HEK-293T [2]; [18]): 88% | Population Pyknosed Nuclei (%) (HEK-293T [2]; [18]): 28% | Population Tubulin-Different-Phenotype (%) (HEK-293T [2]; [18]): 3% | Total Cell Count (HEK-293T [2]; [18]): 187 | Population Apoptotic (%) (HEK-293T [2]; [19]): 14% | Population Fragmented Nuclei (%) (HEK-293T [2]; [19]): 7% | Population Healthy Nuclei (%) (HEK-293T [2]; [19]): 67% | Population Hoechst High Intensity Objects (%) (HEK-293T [2]; [19]): 4% | Population Membrane Permeable-Phenotype (%) (HEK-293T [2]; [19]): 5% | Population Mitochondria Different-Phenotype (%) (HEK-293T [2]; [19]): 1% | Population Mitotic Cells (%) (HEK-293T [2]; [19]): 85% | Population Normal (%) (HEK-293T [2]; [19]): 95% | Population Pyknosed Nuclei (%) (HEK-293T [2]; [19]): 25% | Population Tubulin-Different-Phenotype (%) (HEK-293T [2]; [19]): 1% | Total Cell Count (HEK-293T [2]; [19]): 280 | Growth Rate (Fibroblast; [3]): 0 | Growth Rate (Fibroblast; [4]): 0 | Growth Rate (Fibroblast; [5]): 0 | Growth Rate (Fibroblast; [6]): 0 | Growth Rate (Fibroblast; [7]): 0
